ChEMBL document CHEMBL4619776, “Probing the Plasticity in the Active Site of Protein N-terminal Methyltransferase 1 Using Bisubstrate Analogues” (J Med Chem, 2020)
Calls of active or inactive are those of the source. The rule behind the calls is not given here. Numbered stars: 1 amine (or outer) side, 2 acyl side, 3 side chain; on linkers, the order of the positions; unused ones are H or OH. Square brackets hold non-standard residues; d marks the D form. Peptide text beside a SMILES is read from it. X1 = Nc1ncnc2c1ncn2[C@@H]1O[C@H](CSCCCN(CC(=O)[*:2])[*:1])[C@@H](O)[C@H]1O; Nlys = NCCCCNCC(=O)O

What was measured:
[1] = molecular target: T1, N-terminal Xaa-Pro-Lys N-methyltransferase 1 (Homo sapiens, UniProt Q9BV86); test: Inhibition of NTMT1 (unknown origin) pre-incubated for 10 mins before GPKRIA peptide substrate addition by SAHH coupled fluorescence assay
T1 sequence (Q9BV86 whole entry): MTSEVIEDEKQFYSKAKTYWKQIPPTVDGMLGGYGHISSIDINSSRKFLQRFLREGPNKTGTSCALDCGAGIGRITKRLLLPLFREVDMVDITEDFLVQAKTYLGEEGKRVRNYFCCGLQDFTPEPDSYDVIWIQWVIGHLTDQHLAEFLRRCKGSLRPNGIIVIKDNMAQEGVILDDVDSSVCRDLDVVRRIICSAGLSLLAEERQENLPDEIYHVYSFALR
Summary of the method: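 Inhibitor at 0.15 nM–10 μM, preincubated 10 min. Reaction started with 0.5 μM GPKRIA (Km). Fluorescence read at ex 400/em 465 nm; IC50 derived.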

[2] = molecular target: T1, N-terminal Xaa-Pro-Lys N-methyltransferase 1; test: Inhibition of NTMT1 (unknown origin) pre-incubated for 10 mins before GPKRIA peptide substrate addition and measured after 20 mins by MALDI-MS methylation assay
[3] = molecular target: T2, N-terminal Xaa-Pro-Lys N-methyltransferase 1 (Homo sapiens) (UniProt Q9BV86); test: Substrate activity at NTMT1 (unknown origin) assessed as compound methylation at 10 uM incubated overnight by MALDI-MS methylation assay
T2 sequence (whole entry): T1 sequence (Q9BV86 whole entry)
Summary of the method: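 Compound (10 µM) incubated overnight at 37 °C with 0.1 µM NTMT1 and 3 µM SAM in 20 mM Tris pH 7.5, 50 mM KCl. Quenched 1:1 with 20 mM NH4H2PO4, 0.4% TFA in 1:1 acetonitrile/water. Methylated compound detected by MALDI-MS with 2,5-dihydroxybenzoic acid matrix.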

[4] = molecular target: T1, N-terminal Xaa-Pro-Lys N-methyltransferase 1; test: Time dependent inhibition of NTMT1 (unknown origin) pre-incubated for 90 mins before GPKRIA peptide substrate addition by SAHH coupled fluorescence assay based Morrison's quadratic equation analysis
[5] = molecular target: N-terminal Xaa-Pro-Lys N-methyltransferase 2 (Homo sapiens, UniProt Q5VVY1); test: Binding affinity to […] (unknown origin) by ITC assay
Summary of the method: (§1)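 Purified NTMT1 or NTMT2 at 30–50 μM in the cell; compound at 0.5–1 mM in the same buffer, titrated in as 26 injections of 10 μl spaced 180 s. Data fitted to a one-site or two-site binding model.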

[6] = molecular target: T1, N-terminal Xaa-Pro-Lys N-methyltransferase 1; test: Time dependent inhibition of NTMT1 (unknown origin) pre-incubated for 30 mins before GPKRIA peptide substrate addition by SAHH coupled fluorescence assay based Morrison's quadratic equation analysis
[7] = molecular target: T1, N-terminal Xaa-Pro-Lys N-methyltransferase 1; test: Time dependent inhibition of NTMT1 (unknown origin) pre-incubated for 10 mins before GPKRIA peptide substrate addition by SAHH coupled fluorescence assay based Morrison's quadratic equation analysis
[8] = molecular target: T1, N-terminal Xaa-Pro-Lys N-methyltransferase 1; test: Binding affinity to NTMT1 (unknown origin) assessed as binding constant Kd2 by ITC assay; summary of the method: as §1
[9] = molecular target: T1, N-terminal Xaa-Pro-Lys N-methyltransferase 1; test: Binding affinity to NTMT1 (unknown origin) assessed as binding constant Kd1 by ITC assay; summary of the method: as §1
[10] = molecular target: T1, N-terminal Xaa-Pro-Lys N-methyltransferase 1; test: Time dependent inhibition of NTMT1 (unknown origin) pre-incubated for 60 mins before GPKRIA peptide substrate addition by SAHH coupled fluorescence assay based Morrison's quadratic equation analysis
[11] = molecular target: T1, N-terminal Xaa-Pro-Lys N-methyltransferase 1; test: Time dependent inhibition of NTMT1 (unknown origin) pre-incubated for 120 mins before GPKRIA peptide substrate addition by SAHH coupled fluorescence assay based Morrison's quadratic equation analysis
[12] = tested on: Trypanosoma brucei; test: Inhibition of Trypanosoma brucei PRMT7 at 30 uM relative to control
[13] = molecular target: T3, Nicotinamide N-methyltransferase (Homo sapiens) (UniProt P40261); test: Inhibition of NNMT (unknown origin) at 100 uM
T3 sequence (whole entry): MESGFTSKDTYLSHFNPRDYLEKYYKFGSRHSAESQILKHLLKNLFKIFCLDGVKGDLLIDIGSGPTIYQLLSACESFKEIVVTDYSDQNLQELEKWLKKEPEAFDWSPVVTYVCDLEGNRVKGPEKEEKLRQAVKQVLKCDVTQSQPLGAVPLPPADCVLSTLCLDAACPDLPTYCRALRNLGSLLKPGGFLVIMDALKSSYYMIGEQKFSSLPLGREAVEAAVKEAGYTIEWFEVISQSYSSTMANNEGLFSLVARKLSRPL

[14] = molecular target: T4, Histone-lysine N-methyltransferase EHMT2 (Homo sapiens) (UniProt Q96KQ7); test: Inhibition of G9a (unknown origin) at 100 uM
T4 sequence (whole entry): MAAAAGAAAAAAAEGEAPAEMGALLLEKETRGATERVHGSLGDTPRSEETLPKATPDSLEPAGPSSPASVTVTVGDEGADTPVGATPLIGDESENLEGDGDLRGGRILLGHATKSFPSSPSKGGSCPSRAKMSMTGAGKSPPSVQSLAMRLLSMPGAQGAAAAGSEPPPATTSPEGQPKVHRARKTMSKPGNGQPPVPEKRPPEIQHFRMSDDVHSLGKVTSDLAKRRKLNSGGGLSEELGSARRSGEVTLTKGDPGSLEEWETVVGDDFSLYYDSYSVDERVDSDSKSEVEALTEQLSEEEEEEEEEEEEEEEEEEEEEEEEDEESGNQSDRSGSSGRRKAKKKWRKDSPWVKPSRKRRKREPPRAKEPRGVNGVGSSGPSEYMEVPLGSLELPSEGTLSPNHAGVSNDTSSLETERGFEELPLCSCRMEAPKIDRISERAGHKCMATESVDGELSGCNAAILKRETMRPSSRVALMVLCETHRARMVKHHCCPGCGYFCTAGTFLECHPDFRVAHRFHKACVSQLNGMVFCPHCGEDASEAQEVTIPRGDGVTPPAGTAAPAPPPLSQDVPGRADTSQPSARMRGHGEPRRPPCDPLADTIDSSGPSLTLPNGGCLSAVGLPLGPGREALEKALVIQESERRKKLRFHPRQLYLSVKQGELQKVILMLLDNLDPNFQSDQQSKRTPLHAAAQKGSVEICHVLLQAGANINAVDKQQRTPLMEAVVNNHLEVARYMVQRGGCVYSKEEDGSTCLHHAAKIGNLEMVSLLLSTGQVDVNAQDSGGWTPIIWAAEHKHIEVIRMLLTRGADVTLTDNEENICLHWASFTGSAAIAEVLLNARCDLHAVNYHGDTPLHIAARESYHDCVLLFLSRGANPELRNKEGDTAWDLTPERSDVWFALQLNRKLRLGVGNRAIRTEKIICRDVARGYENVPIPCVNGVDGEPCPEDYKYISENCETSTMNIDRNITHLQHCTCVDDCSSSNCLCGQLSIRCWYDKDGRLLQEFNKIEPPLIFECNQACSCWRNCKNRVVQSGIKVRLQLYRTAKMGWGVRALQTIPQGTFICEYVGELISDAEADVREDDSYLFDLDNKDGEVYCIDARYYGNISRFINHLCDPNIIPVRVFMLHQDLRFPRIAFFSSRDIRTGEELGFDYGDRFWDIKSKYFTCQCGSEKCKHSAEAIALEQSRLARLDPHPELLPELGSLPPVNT

[15] = molecular target: Protein arginine N-methyltransferase 3 (Homo sapiens) (UniProt O60678); test: Inhibition of PRMT3 (unknown origin) at 30 uM pre-incubated for 10 mins before H4-21 peptide addition in presence of SAM relative to control
[16] = molecular target: Protein arginine N-methyltransferase 1 (Homo sapiens) (UniProt Q99873); test: Inhibition of PRMT1 (unknown origin) at 30 uM relative to control
[17] = molecular target: Adenosylhomocysteinase (Homo sapiens) (UniProt P23526); test: Inhibition of SAHH (unknown origin) at 30 uM relative to control
[18] = molecular target: T5, Histone-lysine N-methyltransferase SETD7 (Homo sapiens) (UniProt Q8WTS6); test: Inhibition of SETD7 (unknown origin) at 100 uM
T5 sequence (whole entry): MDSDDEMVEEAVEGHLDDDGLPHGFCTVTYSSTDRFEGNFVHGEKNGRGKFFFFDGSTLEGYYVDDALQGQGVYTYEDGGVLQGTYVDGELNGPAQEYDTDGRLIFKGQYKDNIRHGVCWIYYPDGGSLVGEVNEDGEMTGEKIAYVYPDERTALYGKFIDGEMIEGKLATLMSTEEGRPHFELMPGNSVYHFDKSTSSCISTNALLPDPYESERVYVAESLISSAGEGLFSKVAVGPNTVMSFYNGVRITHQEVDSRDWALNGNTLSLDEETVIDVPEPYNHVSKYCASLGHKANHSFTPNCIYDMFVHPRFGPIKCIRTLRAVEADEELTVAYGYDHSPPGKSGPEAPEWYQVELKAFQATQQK

N-terminal Xaa-Pro-Lys N-methyltransferase 2, sequence (Q5VVY1 whole entry): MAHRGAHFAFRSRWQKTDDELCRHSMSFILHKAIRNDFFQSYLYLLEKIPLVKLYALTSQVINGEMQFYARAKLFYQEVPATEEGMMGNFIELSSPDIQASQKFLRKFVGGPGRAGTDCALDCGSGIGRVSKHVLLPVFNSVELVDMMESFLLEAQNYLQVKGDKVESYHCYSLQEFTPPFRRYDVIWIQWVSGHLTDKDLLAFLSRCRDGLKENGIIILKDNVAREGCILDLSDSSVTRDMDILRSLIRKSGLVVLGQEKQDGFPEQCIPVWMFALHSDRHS
Protein arginine N-methyltransferase 3 (Homo sapiens), sequence (O60678 2-531 limits assumed): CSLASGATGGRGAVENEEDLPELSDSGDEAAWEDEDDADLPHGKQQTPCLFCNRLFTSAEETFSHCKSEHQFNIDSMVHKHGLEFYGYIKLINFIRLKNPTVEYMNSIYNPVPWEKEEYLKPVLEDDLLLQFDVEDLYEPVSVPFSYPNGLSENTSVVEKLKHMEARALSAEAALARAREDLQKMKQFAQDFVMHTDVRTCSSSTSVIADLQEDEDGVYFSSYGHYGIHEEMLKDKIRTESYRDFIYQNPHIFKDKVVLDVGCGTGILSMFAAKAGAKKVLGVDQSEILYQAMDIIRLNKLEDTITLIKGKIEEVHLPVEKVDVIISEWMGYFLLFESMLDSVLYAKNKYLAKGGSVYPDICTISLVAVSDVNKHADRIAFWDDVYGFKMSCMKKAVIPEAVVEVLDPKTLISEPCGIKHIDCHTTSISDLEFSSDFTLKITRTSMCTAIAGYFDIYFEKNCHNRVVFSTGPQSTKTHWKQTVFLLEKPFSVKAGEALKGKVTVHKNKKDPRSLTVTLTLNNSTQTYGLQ
Adenosylhomocysteinase (Homo sapiens), sequence (P23526 2-432 limits assumed): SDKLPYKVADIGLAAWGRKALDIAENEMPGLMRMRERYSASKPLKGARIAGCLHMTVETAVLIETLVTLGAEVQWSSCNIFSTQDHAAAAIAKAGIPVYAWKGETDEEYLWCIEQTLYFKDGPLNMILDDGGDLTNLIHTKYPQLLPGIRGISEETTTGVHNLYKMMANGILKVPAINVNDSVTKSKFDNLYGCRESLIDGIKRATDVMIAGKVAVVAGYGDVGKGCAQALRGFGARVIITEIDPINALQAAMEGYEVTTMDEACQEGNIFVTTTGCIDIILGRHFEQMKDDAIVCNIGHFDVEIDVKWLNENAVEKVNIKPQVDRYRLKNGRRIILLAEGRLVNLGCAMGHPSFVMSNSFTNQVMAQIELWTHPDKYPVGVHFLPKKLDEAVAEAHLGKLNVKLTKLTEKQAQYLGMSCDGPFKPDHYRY
Protein arginine N-methyltransferase 1 (Homo sapiens), sequence (Q99873 whole entry, looked up): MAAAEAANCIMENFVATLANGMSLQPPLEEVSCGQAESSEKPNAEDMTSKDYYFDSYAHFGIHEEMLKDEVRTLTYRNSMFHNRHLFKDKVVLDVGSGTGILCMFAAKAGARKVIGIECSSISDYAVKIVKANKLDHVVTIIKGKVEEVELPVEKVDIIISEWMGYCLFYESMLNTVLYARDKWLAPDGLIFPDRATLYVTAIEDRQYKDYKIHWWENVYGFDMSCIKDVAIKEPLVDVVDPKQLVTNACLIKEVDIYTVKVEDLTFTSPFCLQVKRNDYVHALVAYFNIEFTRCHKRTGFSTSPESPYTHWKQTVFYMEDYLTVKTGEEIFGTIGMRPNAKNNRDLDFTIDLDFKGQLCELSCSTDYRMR

## N=C(N)NCCC[C@H](NC(=O)[C@H](CCCCN)NC(=O)[C@@H]1CCCN1C(=O)CNCCCCN(CC[C@H](N)C(=O)O)C[C@H]1O[C@@H](n2cnc3c(N)ncnc32)[C@H](O)[C@@H]1O)C(N)=O
[1]; read-out: IC50
  IC50: 84 nM

## NCCCCN(CC[C@H](N)C(=O)O)C[C@H]1O[C@@H](n2cnc3c(N)ncnc32)[C@H](O)[C@@H]1O
[1]; read-out: IC50
  IC50: > 10000 nM

## Nc1ncnc2c1ncn2[C@@H]1O[C@H](CNCC[C@H](N)C(=O)O)[C@@H](O)[C@H]1O
[2]
  IC50: > 10000 nM

## CC[C@H](C)[C@H](NC(=O)[C@H](CCCNC(=N)N)NC(=O)[C@H](CCCCN)NC(=O)[C@@H]1CCCN1C(=O)CNCCCCN)C(=O)N[C@@H](C)C(N)=O (H-[Nlys]PKRIA-NH2)
[3]
  Activity: Active

## N=C(N)NCCC[C@H](NC(=O)[C@H](CCCCN)NC(=O)[C@@H]1CCCN1C(=O)CNCCN(CC[C@H](N)C(=O)O)C[C@H]1O[C@@H](n2cnc3c(N)ncnc32)[C@H](O)[C@@H]1O)C(N)=O
[1]; read-out: IC50
  IC50: 320 nM

## N=C(N)NCCC[C@H](NC(=O)[C@H](CCCCN)NC(=O)[C@@H]1CCCN1C(=O)CNCCCN(CC[C@H](N)C(=O)O)C[C@H]1O[C@@H](n2cnc3c(N)ncnc32)[C@H](O)[C@@H]1O)C(N)=O
[1]; read-out: IC50
  IC50: 200 nM

## CC[C@H](C)[C@H](NC(=O)[C@H](CCCNC(=N)N)NC(=O)[C@H](CCCCN)NC(=O)[C@@H]1CCCN1C(=O)CNCCCSC[C@H]1O[C@@H](n2cnc3c(N)ncnc32)[C@H](O)[C@@H]1O)C(=O)N[C@@H](C)C(N)=O (H-[X1]PKRIA-NH2)
[3]
  Activity: Active

## CC[C@H](C)[C@H](NC(=O)[C@H](CCCNC(=N)N)NC(=O)[C@H](CCCCN)NC(=O)[C@@H]1CCCN1C(=O)CNCCCN(CC[C@H](N)C(=O)O)C[C@H]1O[C@@H](n2cnc3c(N)ncnc32)[C@H](O)[C@@H]1O)C(=O)N[C@@H](C)C(N)=O
[4]
  Ki: 2.5 nM
[5]
  Kd: Not Active
[6]
  Ki: 2.4 nM
[7]
  Ki: 41 nM
[8]
  Kd: 41 nM
[9]
  Kd: 2400 nM
[1]; read-out: IC50
  IC50: 130 nM
[10]
  Ki: 0.78 nM
[11]
  Ki: 1.3 nM

## CC[C@H](C)[C@H](NC(=O)[C@H](CCCNC(=N)N)NC(=O)[C@H](CCCCN)NC(=O)[C@@H]1CCCN1C(=O)CNCCCCN(CC[C@H](N)C(=O)O)C[C@H]1O[C@@H](n2cnc3c(N)ncnc32)[C@H](O)[C@@H]1O)C(=O)N[C@@H](C)C(N)=O
[4]
  Ki: 0.62 nM
[12]
  inhibition: < 50%
[5]
  Kd: Not Active
[13]
  inhibition: inactive
[6]
  Ki: 0.49 nM
[7]
  Ki: 15 nM
[14]
  inhibition: inactive
[8]
  Kd: 2.47 nM
[9]
  Kd: 310 nM
[15]
  inhibition: < 50%
[16]
  inhibition: < 50%
[1]; read-out: IC50
  IC50: 82 nM
[17]
  inhibition: < 50%
[10]
  Ki: 0.73 nM
[11]
  Ki: 0.13 nM
[18]
  inhibition: inactive

## CC[C@H](C)[C@H](NC(=O)[C@H](CCCNC(=N)N)NC(=O)[C@H](CCCCN)NC(=O)[C@@H]1CCCN1C(=O)CNCCCCNCC[C@H](N)C(=O)O)C(=O)N[C@@H](C)C(N)=O
[3]
  Activity: Active

## CC[C@H](C)[C@H](NC(=O)[C@H](CCCNC(=N)N)NC(=O)[C@H](CCCCN)NC(=O)[C@@H]1CCCN1C(=O)CNCCN(CC[C@H](N)C(=O)O)C[C@H]1O[C@@H](n2cnc3c(N)ncnc32)[C@H](O)[C@@H]1O)C(=O)N[C@@H](C)C(N)=O
[4]
  Ki: 4.9 nM
[5]
  Kd: Not Active
[6]
  Ki: 6.8 nM
[7]
  Ki: 99 nM
[8]
  Kd: 46.7 nM
[9]
  Kd: 980 nM
[1]; read-out: IC50
  IC50: 260 nM
[10]
  Ki: 8.2 nM
[11]
  Ki: 5.4 nM

## CC[C@H](C)[C@H](NC(=O)[C@H](CCCNC(=N)N)NC(=O)[C@H](CCCCN)NC(=O)[C@@H]1CCCN1C(=O)CNCCCCCN(CC[C@H](N)C(=O)O)C[C@H]1O[C@@H](n2cnc3c(N)ncnc32)[C@H](O)[C@@H]1O)C(=O)N[C@@H](C)C(N)=O
[5]
  Kd: Not Active
[8]
  Kd: 480 nM
[9]
  Kd: 1600 nM
[1]
  IC50: Not Active
